Columns and labels:
Type in all cases: toxicity, cell-based
[1] = system: U2OS; assay: Incucyte cell viability with U2OS; conditions: human, 10 µM, compound concentration 10 uM; further: filed as whole numbers so only -1 and 0 and 1 occur
[2] = system: HEK-293T; assay: Incucyte cell viability with HEK293T; conditions: human, 10 µM, compound concentration 10 uM; further: filed as whole numbers so only -1 and 0 and 1 occur
[3] = system: Fibroblast; assay: Multiplex assay against human fibroblast
Method in brief: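 Values for tubulin, mitochondrial-mass and membrane-permeability phenotypes are per cents of cells with healthy nuclei. These cells were identified by CellPathfinder machine-learning gating of live cells that had been stained at seeding with Hoechst33342, BioTracker Green Microtubule Cytoskeleton Dye, MitoTracker Red and Annexin V Alexa Fluor 680 and imaged on a CQ1 microscope at 37°C and 5% CO2 after compound addition. The gating first set Hoechst high-intensity objects apart from normal cells, then split normal cells into healthy, pyknosed or fragmented nuclei, and pyknosed cells into mitotic or apoptotic.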

[4] = system: Fibroblast; assay: Incucyte cell viability with human fibroblast; conditions: 10 µM, compound concentration 10 uM; further: filed as whole numbers so only -1 and 0 and 1 occur
[5] = 0 h, replicate number 1, timepoint 0 hours
[6] = 24 h, replicate number 1, timepoint 24 hours
[7] = 12 h, 1 µM, compound concentration 1 uM, replicate 1
[8] = 12 h, 1 µM, compound concentration 1 uM, replicate 2
[9] = 12 h, 10 µM, compound concentration 10 uM, replicate 1
[10] = 12 h, 10 µM, compound concentration 10 uM, replicate 2
[11] = 24 h, 1 µM, compound concentration 1 uM, replicate 1
[12] = 24 h, 1 µM, compound concentration 1 uM, replicate 2
[13] = 24 h, 10 µM, compound concentration 10 uM, replicate 1
[14] = 24 h, 10 µM, compound concentration 10 uM, replicate 2
[15] = 48 h, 1 µM, compound concentration 1 uM, replicate 1
[16] = 48 h, 1 µM, compound concentration 1 uM, replicate 2
[17] = 48 h, 10 µM, compound concentration 10 uM, replicate 1
[18] = 48 h, 10 µM, compound concentration 10 uM, replicate 2

SMILES: Cc1ccc(S(=O)(=O)NC2c3ccccc3Oc3ccccc32)cc1
- Growth Rate [1, 5]: 0
- Growth Rate ([1]; 18 h, replicate number 2, timepoint 18 hours): 1
- Growth Rate [1, 6]: 1
- Growth Rate ([1]; 24 h, replicate number 2, timepoint 24 hours): 0
- Growth Rate [2, 5]: 0
- Growth Rate ([2]; 12 h, replicate number 1, timepoint 12 hours): 1
- Growth Rate ([2]; 18 h, replicate number 1, timepoint 18 hours): 1
- Growth Rate [2, 6]: 0
- Population Apoptotic (%) [3, 7]: 57%
- Population Fragmented Nuclei (%) [3, 7]: 25%
- Population Healthy Nuclei (%) [3, 7]: 46%
- Population Hoechst High Intensity Objects (%) [3, 7]: 11%
- Population Membrane Permeable-Phenotype (%) [3, 7]: 25%
- Population Mitochondria Different-Phenotype (%) [3, 7]: 6%
- Population Mitotic Cells (%) [3, 7]: 42%
- Population Normal (%) [3, 7]: 88%
- Population Pyknosed Nuclei (%) [3, 7]: 27%
- Population Tubulin-Different-Phenotype (%) [3, 7]: 27%
- Total Cell Count [3, 7]: 105
- Population Apoptotic (%) [3, 8]: 0%
- Population Fragmented Nuclei (%) [3, 8]: 10%
- Population Healthy Nuclei (%) [3, 8]: 76%
- Population Hoechst High Intensity Objects (%) [3, 8]: 4%
- Population Membrane Permeable-Phenotype (%) [3, 8]: 0%
- Population Mitochondria Different-Phenotype (%) [3, 8]: 16%
- Population Mitotic Cells (%) [3, 8]: 100%
- Population Normal (%) [3, 8]: 95%
- Population Pyknosed Nuclei (%) [3, 8]: 12%
- Population Tubulin-Different-Phenotype (%) [3, 8]: 2%
- Total Cell Count [3, 8]: 49
- Population Apoptotic (%) [3, 9]: 80%
- Population Fragmented Nuclei (%) [3, 9]: 41%
- Population Healthy Nuclei (%) [3, 9]: 41%
- Population Hoechst High Intensity Objects (%) [3, 9]: 17%
- Population Membrane Permeable-Phenotype (%) [3, 9]: 56%
- Population Mitochondria Different-Phenotype (%) [3, 9]: 54%
- Population Mitotic Cells (%) [3, 9]: 20%
- Population Normal (%) [3, 9]: 82%
- Population Pyknosed Nuclei (%) [3, 9]: 16%
- Population Tubulin-Different-Phenotype (%) [3, 9]: 17%
- Total Cell Count [3, 9]: 218
- Population Apoptotic (%) [3, 10]: 95%
- Population Fragmented Nuclei (%) [3, 10]: 42%
- Population Healthy Nuclei (%) [3, 10]: 34%
- Population Hoechst High Intensity Objects (%) [3, 10]: 6%
- Population Membrane Permeable-Phenotype (%) [3, 10]: 44%
- Population Mitochondria Different-Phenotype (%) [3, 10]: 0%
- Population Mitotic Cells (%) [3, 10]: 4%
- Population Normal (%) [3, 10]: 93%
- Population Pyknosed Nuclei (%) [3, 10]: 23%
- Population Tubulin-Different-Phenotype (%) [3, 10]: 50%
- Total Cell Count [3, 10]: 106
- Population Apoptotic (%) [3, 11]: 50%
- Population Fragmented Nuclei (%) [3, 11]: 26%
- Population Healthy Nuclei (%) [3, 11]: 51%
- Population Hoechst High Intensity Objects (%) [3, 11]: 19%
- Population Membrane Permeable-Phenotype (%) [3, 11]: 28%
- Population Mitochondria Different-Phenotype (%) [3, 11]: 10%
- Population Mitotic Cells (%) [3, 11]: 50%
- Population Normal (%) [3, 11]: 80%
- Population Pyknosed Nuclei (%) [3, 11]: 22%
- Population Tubulin-Different-Phenotype (%) [3, 11]: 53%
- Total Cell Count [3, 11]: 119
- Population Apoptotic (%) [3, 12]: 25%
- Population Fragmented Nuclei (%) [3, 12]: 5%
- Population Healthy Nuclei (%) [3, 12]: 88%
- Population Hoechst High Intensity Objects (%) [3, 12]: 7%
- Population Membrane Permeable-Phenotype (%) [3, 12]: 7%
- Population Mitochondria Different-Phenotype (%) [3, 12]: 15%
- Population Mitotic Cells (%) [3, 12]: 75%
- Population Normal (%) [3, 12]: 92%
- Population Pyknosed Nuclei (%) [3, 12]: 6%
- Population Tubulin-Different-Phenotype (%) [3, 12]: 13%
- Total Cell Count [3, 12]: 65
- Population Apoptotic (%) [3, 13]: 75%
- Population Fragmented Nuclei (%) [3, 13]: 35%
- Population Healthy Nuclei (%) [3, 13]: 53%
- Population Hoechst High Intensity Objects (%) [3, 13]: 16%
- Population Membrane Permeable-Phenotype (%) [3, 13]: 64%
- Population Mitochondria Different-Phenotype (%) [3, 13]: 43%
- Population Mitotic Cells (%) [3, 13]: 25%
- Population Normal (%) [3, 13]: 83%
- Population Pyknosed Nuclei (%) [3, 13]: 11%
- Population Tubulin-Different-Phenotype (%) [3, 13]: 28%
- Total Cell Count [3, 13]: 170
- Population Apoptotic (%) [3, 14]: 100%
- Population Fragmented Nuclei (%) [3, 14]: 10%
- Population Healthy Nuclei (%) [3, 14]: 68%
- Population Hoechst High Intensity Objects (%) [3, 14]: 4%
- Population Membrane Permeable-Phenotype (%) [3, 14]: 20%
- Population Mitochondria Different-Phenotype (%) [3, 14]: 14%
- Population Mitotic Cells (%) [3, 14]: 0%
- Population Normal (%) [3, 14]: 95%
- Population Pyknosed Nuclei (%) [3, 14]: 21%
- Population Tubulin-Different-Phenotype (%) [3, 14]: 43%
- Total Cell Count [3, 14]: 84
- Population Apoptotic (%) [3, 15]: 42%
- Population Fragmented Nuclei (%) [3, 15]: 33%
- Population Healthy Nuclei (%) [3, 15]: 50%
- Population Hoechst High Intensity Objects (%) [3, 15]: 19%
- Population Membrane Permeable-Phenotype (%) [3, 15]: 22%
- Population Mitochondria Different-Phenotype (%) [3, 15]: 4%
- Population Mitotic Cells (%) [3, 15]: 57%
- Population Normal (%) [3, 15]: 80%
- Population Pyknosed Nuclei (%) [3, 15]: 15%
- Population Tubulin-Different-Phenotype (%) [3, 15]: 37%
- Total Cell Count [3, 15]: 111
- Population Apoptotic (%) [3, 16]: 75%
- Population Fragmented Nuclei (%) [3, 16]: 17%
- Population Healthy Nuclei (%) [3, 16]: 75%
- Population Hoechst High Intensity Objects (%) [3, 16]: 14%
- Population Membrane Permeable-Phenotype (%) [3, 16]: 15%
- Population Mitochondria Different-Phenotype (%) [3, 16]: 6%
- Population Mitotic Cells (%) [3, 16]: 25%
- Population Normal (%) [3, 16]: 85%
- Population Pyknosed Nuclei (%) [3, 16]: 6%
- Population Tubulin-Different-Phenotype (%) [3, 16]: 34%
- Total Cell Count [3, 16]: 68
- Population Apoptotic (%) [3, 17]: 42%
- Population Fragmented Nuclei (%) [3, 17]: 27%
- Population Healthy Nuclei (%) [3, 17]: 66%
- Population Hoechst High Intensity Objects (%) [3, 17]: 7%
- Population Membrane Permeable-Phenotype (%) [3, 17]: 20%
- Population Mitochondria Different-Phenotype (%) [3, 17]: 2%
- Population Mitotic Cells (%) [3, 17]: 57%
- Population Normal (%) [3, 17]: 92%
- Population Pyknosed Nuclei (%) [3, 17]: 5%
- Population Tubulin-Different-Phenotype (%) [3, 17]: 26%
- Total Cell Count [3, 17]: 133
- Population Apoptotic (%) [3, 18]: 80%
- Population Fragmented Nuclei (%) [3, 18]: 20%
- Population Healthy Nuclei (%) [3, 18]: 72%
- Population Hoechst High Intensity Objects (%) [3, 18]: 14%
- Population Membrane Permeable-Phenotype (%) [3, 18]: 25%
- Population Mitochondria Different-Phenotype (%) [3, 18]: 3%
- Population Mitotic Cells (%) [3, 18]: 20%
- Population Normal (%) [3, 18]: 85%
- Population Pyknosed Nuclei (%) [3, 18]: 6%
- Population Tubulin-Different-Phenotype (%) [3, 18]: 50%
- Total Cell Count [3, 18]: 84
- Growth Rate [4, 5]: 0
- Growth Rate [4, 6]: 1

— ChEMBL document CHEMBL4689842, “EUbOPEN Chemogenomics Library wave 1” (2021)
